High-throughput results (PubChem)
PGC1a acetyl up = raises PGC1a acetylation signal in U2OS cells; activation, % at 15.6 µM; U2OS PGC1a acetylation AlphaScreen, overnight; AID 651723; hit rate 0.21% among 350,000;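 active = every replicate reaching activation of at least 50%, whatever the mean replicate activation; inconclusive = replicates that disagree or another doubt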;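 note: hits raise the AlphaScreen acetylation signal above neutral controls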
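Test system: U2OS cells expressing flag-PGC1a plus GCN5; Amount: 7000 U2OS cells per well; Compound: single test concentration per compound; Incubation: compound overnight at 37 °C, each detection step 1 h RT; Signal: AlphaScreen lysate read.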
Hep G6PC suppr = hepatocyte G6PC expression change via PGC-1a acetylation activation; 240 tested, under 10 active; G6PC suppression (normalized activity, % of positive control; higher = more suppression), % at 26 µM; shares compounds with PGC1a acetyl up; primary mouse hepatocytes, G6PC mRNA qPCR, forskolin;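 active = dose curves showing G6PC suppression whose half-maximal dose is at most twice the top valid dose; inconclusive = flat curves with moderate negative activity, or unreliable fits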;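 note: G6PC expression relative to GAPDH housekeeping gene as delta delta Ct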
Hep PCK1 suppr = hepatocyte PCK1 expression change via PGC-1a acetylation activation; primary mouse hepatocytes, PCK1 mRNA qPCR, forskolin-stimulated; PCK1 expression decrease, unspecified at 26 µM; 230 tested, under 10 active; shares compounds with PGC1a acetyl up; AID 743465;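 active = compounds lowering PCK1 expression whose fitted half-maximal concentration is at most twice the top tested dose; inconclusive = flat fit with moderate opposite-direction effect, or poor fit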;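 note: higher delta delta Ct means lower PCK1 expression so positive values indicate hits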
Hep PGC-1a down = PGC-1a acetylation activators affecting PGC-1a expression in hepatocytes. shares compounds with PGC1a acetyl up. primary mouse hepatocytes, PGC-1a mRNA qPCR, forskolin; top dose 26 µM. max activity (PGC-1a expression decrease), %. 240 tested, under 10 active. AID 743467;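 active = compound lowering PGC-1a expression with fitted half-maximal concentration at most twice its top tested dose; inconclusive = flat curve with moderate opposite-direction effect, or poor fit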
Each line names hits and unclear results; the compound was inactive in the other large screens (follow-up assays come after a bar, where shown). A selection follows.

COC(=O)C1C2c3ccccc3OC1(C)N=c1s/c(=C/c3cn(C)nc3C)c(=O)n12 (stereo not given)	none
CC(=O)OC1CC(OC2C(O)CC(OC3C(O)CC(OC4CCC5(C)C(CCC6C5CCC5(C)C(C7=CC(=O)OC7)C(O)CC65O)C4)OC3C)OC2C)OC(C)C1OC1OC(CO)C(O)C(O)C1O (stereo not given)	none
COc1ccc(C(c2ccc(OC)cc2)C(Cl)(Cl)Cl)cc1	PGC1a acetyl up 93
C[C@@H]1CN([C@@H](C)CO)C(=O)c2c(c3ccccc3n2C)-c2ccccc2CO[C@@H]1CN(C)C(=O)Oc1ccccc1	PGC1a acetyl up inconclusive | Hep G6PC suppr inactive | Hep PCK1 suppr inconclusive | Hep PGC-1a down inactive
Cn1ncnc2c(=O)n(C)c(=O)nc1-2	none
CC1CC(C)CC(C)C(O)C(C#N)=CC=CCC(C2CCCC2C(=O)O)OC(=O)CC(O)C(C)C1 (stereo not given)	none
CC(C)Oc1cccnc1N(C)C1CCN(Cc2ccccc2)CC1	none
O=C1CSC2N1CCNC21CCCCC1 (stereo not given)	none
CCN(CC)c1ccc(N=Cc2c(O)n(-c3ccc(OC)cc3)c(=O)[nH]c2=O)cc1	none
O=[N+]([O-])c1ccc(N2CCOCC2)c2c1no[n+]2[O-]	none
CC(=O)OCC12CC(OC(=O)CC(C)C)C(C)=CC1OC1C(O)C(OC(C)=O)C2(C)C12CO2 (stereo not given)	none
N#Cc1ccccc1NC(=O)CN1CC=C(c2ccccc2)CC1	none
C=C1C(=O)OC2CC3(C)OC3C3OC3C3=CC(OC3=O)C12 (stereo not given)	PGC1a acetyl up 85
c1cc(CNCCc2ccc3c(c2)OCO3)ccn1	none
C=C1C(=O)OC2CC3(C)OC3CCC(C)=CC(OC(C)=O)C12 (stereo not given)	PGC1a acetyl up 118
O=C1NC2C(=CC(O)C(O)C2O)c2cc3c(cc21)OCO3 (stereo not given)	none
Cc1cccc(C)c1-n1nnnc1C(c1ccccc1OC(F)(F)F)N1CCC(n2c(=O)[nH]c3ccccc32)CC1 (stereo not given)	PGC1a acetyl up 61 | Hep G6PC suppr inactive | Hep PCK1 suppr inactive | Hep PGC-1a down inactive
CC(=O)OC1CC2(O)C3CCC4CC(O)CCC4(C)C3CCC2(C)C1C1=CC(=O)OC1 (stereo not given)	none
O=c1[nH]c2ccccc2n1C1CCN(C(c2cc3ccccc3o2)c2nnnn2Cc2ccccc2)CC1 (stereo not given)	none
O=C1NC2C(=CC(O)C(O)C2O)c2cc3c(c(O)c21)OCO3 (stereo not given)	none
O=c1c2ccccc2nc(/C=C/c2ccc([N+](=O)[O-])o2)n1-c1ccc(O)cc1	PGC1a acetyl up 144
C[C@H]1CCC/C=C/[C@@H]2C[C@H](O)C[C@H]2[C@@H](O)/C=C/C(=O)O1	none
CCC1(CC)C(=O)C=CNC1=O	none
C[C@@H]1O[C@@H](O[C@H]2C[C@@H](O)[C@]3(CO)[C@H]4[C@H](O)C[C@]5(C)[C@@H](C6=CC(=O)OC6)CC[C@]5(O)[C@@H]4CC[C@]3(O)C2)[C@H](O)[C@H](O)[C@H]1O	none
CC1=CC(=C2C(=O)NC(=S)NC2=O)C=C(C(F)(F)F)N1Cc1ccccc1	none
CCc1ccc(N2C(=O)NC(=O)/C(=C\C=C\c3ccco3)C2=O)cc1	PGC1a acetyl up 114
CC(C)(O)/C=C/C(=O)[C@](C)(O)C1[C@H](O)C[C@@]2(C)C3CC=C4C(C[C@H](O)[C@@H](O)C4(C)C)[C@]3(C)C(=O)C[C@]12C (stereo not given in full)	none
Cc1ccc(N2C(=O)NC(=O)/C(=C/c3ccoc3)C2=O)cc1	none
CN1C2CCC1/C(=C/c1ccccn1)C(=O)/C2=C\c1ccccn1	none
O=C1/C(=C/c2ccccc2)C[C@@]2(O)[C@H]3Cc4ccc(O)c5c4[C@@]2(CCN3CC2CC2)C1O5 (stereo not given in full)	none
O=C1CN=C(c2ccccc2)c2cc([N+](=O)[O-])ccc2N1	none
CCOc1ccccc1CNCCc1ccc2c(c1)OCO2	none
COc1ccc(OC(=O)N(C)C[C@H]2OCc3ccccc3-c3c(n(C)c4ccccc34)C(=O)N([C@H](C)CO)C[C@H]2C)cc1	PGC1a acetyl up 173 | Hep G6PC suppr inactive | Hep PCK1 suppr inactive | Hep PGC-1a down inactive
CCOc1ccccc1N=C1SCCCN1C	none
CCCN(CCC)[C@@H]1CCc2cccc(O)c2C1	none
COc1ccc(C(c2nnnn2C2CCCCC2)N2CCC3(CC2)C(=O)NCN3c2ccccc2)cc1 (stereo not given)	PGC1a acetyl up 120
C=C1C(=O)O[C@@H]2C[C@@H](C)[C@H]3C=CC(=O)[C@]3(O)C[C@@H]12	PGC1a acetyl up 79
Cc1ccc(OC(=O)N(C)C[C@H]2OCc3ccccc3-c3c(n(C)c4ccccc34)C(=O)N([C@@H](C)CO)C[C@H]2C)cc1	PGC1a acetyl up 82 | Hep G6PC suppr inactive | Hep PCK1 suppr inactive | Hep PGC-1a down inactive
CC1=NN(c2ccccc2)C(=O)/C1=C/c1c(O)[nH]c(=O)[nH]c1=O	none
c1ccc2c(N3CCNCC3)cccc2c1	none
COc1ccc(C[C@H]2NC[C@H](O)[C@H]2OC(C)=O)cc1	none
C[C@]12CC[C@H]3[C@@H](CC[C@]4(O)C[C@@H](O)CC[C@]34C=O)[C@@]1(O)CC[C@@H]2C1=CC(=O)OC1	none
CCOC(=O)CNC(=O)N1Cc2ccc(Br)cc2-n2nncc2C1	none
C[C@H]1C[C@@H](C)C(=O)[C@@H]([C@H](O)CC2CC(=O)NC(=O)C2)C1	none
NC1C2CN3CCN(C2)CC1(c1ccccc1)C3 (stereo not given)	none
CNCC(=O)c1ccc(O)c(O)c1	none
CNC(=O)c1cccn(Cc2ccc(C(F)(F)F)cc2)c1=O	PGC1a acetyl up 68
COCCCn1c(N)c(C(=O)Nc2ccccc2)c2nc3ccccc3nc21	PGC1a acetyl up 51
CC1=CC(=O)C2=C(C)C[C@H](O)[C@@H]3[C@H](OC(=O)[C@H]3C)[C@@H]12	none
COc1ccc(-n2c(O)c(C=NCCCn3ccnc3)c(=O)[nH]c2=O)cc1	PGC1a acetyl up 68
